Laboratory results published in publication PMC9810488 (Translational and Clinical Pharmacology, 2022).
Where two headings read alike, the source gives them in different places.

How the values were obtained:
[1] = cited from earlier work
[2] = assay type: in vivo, human; conditions: sitagliptin 100 mg single oral dose, plasma
Method in brief: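 Healthy Korean adults (≥19 years, BMI 18.0–30.0 kg/m2) took a single 100 mg oral tablet with 150 mL water in randomized periods, washout ≥7 days. Heparinized blood was drawn predose and 15 min–48 h postdose, centrifuged 3,000 rpm, 10 min, 4°C, and plasma stored at −70°C. Assay was LC-MS/MS, positive-ion ESI. Noncompartmental: Cmax observed, AUCinf by linear-up log-down trapezoidal rule. ABCB1 genotyped by TaqMan allelic discrimination.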

[3] = cited from earlier work; remark: listed apart in the source

SMILES | digoxin concentrations higher in 3435TT homozygous subjects than in CC and CT subjects ([1]; 34 Caucasian subjects) [%] | lower AUC for digoxin in 3435 TT genotype than in CC and CT genotypes ([1]; Japanese study, 114 subjects) [%] | relationship between C3435T SNP and digoxin concentrations ([1]; single digoxin dose) | Sitagliptin AUCinf ([2]; ABCB1 C1236T CC+CT (n=72)) | Sitagliptin Cmax ([2]; ABCB1 C1236T CT+TT (n=81)) [ng/mL] | Sitagliptin AUCinf ([2]; ABCB1 C3435T CC (n=49)) | Sitagliptin AUCinf ([2]; ABCB1 C3435T CC+CT (n=91)) | Sitagliptin Cmax ([2]; ABCB1 C3435T CT (n=42)) [ng/mL] | Sitagliptin Cmax ([2]; ABCB1 C3435T CT+TT (n=51)) [ng/mL] | Sitagliptin AUCinf ([2]; ABCB1 C3435T TT (n=9)) | Sitagliptin AUCinf ([2]; ABCB1 G2677T/A AA (n=2)) | Sitagliptin AUCinf ([2]; ABCB1 G2677T/A AT+GA (n=37)) | Sitagliptin Cmax ([2]; ABCB1 G2677T/A AT+GA (n=37)) [ng/mL] | Sitagliptin AUCinf ([2]; ABCB1 G2677T/A AT+GT (n=44)) | Sitagliptin Cmax ([2]; ABCB1 G2677T/A AT+GT (n=44)) [ng/mL] | Sitagliptin AUCinf ([2]; ABCB1 G2677T/A GA (n=20)) | Sitagliptin AUCinf ([2]; ABCB1 G2677T/A GA+GT (n=47)) | Sitagliptin AUCinf ([2]; ABCB1 G2677T/A TT (n=9)) | drug eliminated as unchanged compound in the urine [3]
C[C@H]1O[C@@H](O[C@H]2[C@@H](O)C[C@H](O[C@H]3[C@@H](O)C[C@H](O[C@H]4CC[C@@]5(C)[C@H](CC[C@@H]6[C@@H]5C[C@@H](O)[C@]5(C)[C@@H](C7=CC(=O)OC7)CC[C@]65O)C4)O[C@@H]3C)O[C@@H]2C)C[C@H](O)[C@@H]1O [digoxin] | 20 | 20 | no relationship | – | – | – | – | – | – | – | – | – | – | – | – | – | – | – | –
N[C@@H](CC(=O)N1CCn2c(nnc2C(F)(F)F)C1)Cc1cc(F)c(F)cc1F [Sitagliptin] | – | – | – | 3,504.78 ± 655.77 ng*h/mL | 456.01 ± 123.74 | 3,530.20 ± 669.78 ng*h/mL | 3,484.02 ± 630.25 ng*h/mL | 454.26 ± 136.79 | 457.53 ± 130.73 | 3,528.50 ± 564.05 ng*h/mL | 3,481.41 ng*h/mL | 3,501.79 ± 714.08 ng*h/mL | 457.90 ± 98.21 | 3,475.54 ± 576.82 ng*h/mL | 457.31 ± 142.79 | 3,679.91 ± 852.18 ng*h/mL | 3,628.80 ± 723.63 ng*h/mL | 3,477.17 ± 596.14 ng*h/mL | over 80%
